Results published in ChEMBL document CHEMBL1131098, “Synthesis and antitumor activity of 4-aminomethylthioxanthenone and 5-aminomethylbenzothiopyranoindazole derivatives” (J Med Chem, 1998).

What was measured:
Format in all cases: functional
[1] = species: Mus musculus; assay: compound was tested for murine tumor growth inhibition,T/C value ([…]/control) in mice.
Procedure, shortened: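 BDF1 mice implanted bilaterally sc with 30–60-mg Panc03 fragments on day 0. Dosing iv at the maximum tolerated dose (LD10 or less), starting 3 days after implantation. Tumor growth inhibition expressed as %T/C; %T/C > 42 counted as not active.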

[2] = system: Mus musculus; assay: In vivo antitumor activity measured in mice against the Colon26/A murine solid tumors.
[3] = system: Mus musculus; assay: In vivo antitumor activity measured in mice against the Colon38 murine solid tumors.
[4] = system: Mus musculus; assay: In vivo antitumor activity measured in mice against the Colon51 murine solid tumors.
[5] = system: Mus musculus; assay: In vivo antitumor activity measured in mice against the Mam16/C murine solid tumors.
[6] = system: Mus musculus; assay: In vivo antitumor activity measured in mice against the Panc 02 murine solid tumors.
[7] = species: Mus musculus; assay: The long term cures (LTC) value is the number of mice in a group with no palpable tumor.
Procedure, shortened: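 Panc03-bearing BDF1 mice (bilateral sc fragments) dosed iv at the maximum tolerated dose from day 3. Long-term cure is a mouse with no palpable tumor after at least 86 days, reported as cured mice over total mice per treatment group.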

Q: `CCN(CC)CCNc1ccc(CN2C(=O)c3ccccc3C2=O)c2sc3ccccc3c(=O)c12` was tested. Which T/C [1] did it give?
A: Its T/C is 38%.

Q: `COc1cccc2c1C(=O)c1c(O)c3c(c(O)c1C2=O)C[C@@](O)(C(=O)CO)C[C@@H]3O[C@H]1C[C@H](N)[C@H](O)[C@H](C)O1` [DOXORUBICIN] was tested. Which T/C [2] did it give?
A: Its T/C is 7%.

Q: What about the T/C [3] of the same compound?
A: Its T/C is 0%.

Q: What about the T/C [4] of the same compound?
A: The T/C was 21%.

Q: What about the T/C [5] of the same compound?
A: Its T/C is 0%.

Q: What about the T/C [6] of the same compound?
A: The T/C was 35%.

Q: What about the LTC [7] of the same compound?
A: The LTC was 0.2.
